In ChEMBL document CHEMBL4229353, “Synthesis and antiviral evaluation of cyclopentyl nucleoside phosphonates” (Eur J Med Chem, 2018):

Tests used:
Human alphaherpesvirus 3 [1] = test: Antiviral activity against thymidine kinase deficient Varicella-Zoster virus 07-1 infected in HEL cells assessed as inhibition of plaque formation measured after 5 days post infection; format: functional, organism-based; conditions: Human alphaherpesvirus 3, 07-1, HEL, 120 h
Summary of the method: (§1)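 Confluent HEL fibroblast monolayers in 96-well plates were inoculated with 20 PFU of VZV (Oka or TK– strain 07-1). After 2 h adsorption, the inoculum was removed and cultures were incubated with varying compound concentrations. Plaque formation was recorded at 5 days post-infection.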

Human alphaherpesvirus 3 [2] = test: Antiviral activity against thymidine kinase expressing Varicella-Zoster virus Oka infected in HEL cells assessed as inhibition of plaque formation measured after 5 days post infection; format: functional, organism-based; conditions: Human alphaherpesvirus 3, strain Oka vaccine, 120 h; summary of the method: as §1
Human alphaherpesvirus 1 = test: Antiviral activity against thymidine kinase-deficient ACV-resistant Herpes simplex virus 1 KOS infected in HEL cells assessed as […] measured after 2 to 3 days post infection; format: functional, organism-based; conditions: Human alphaherpesvirus 1, KOS
Summary of the method: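 Confluent HEL fibroblast monolayers in 96-well plates were inoculated with 100 CCID50 of HSV-1 (KOS or TK-deficient ACV-resistant KOS). After 2 h adsorption, the inoculum was removed and cells were incubated with varying compound concentrations. Virus-induced cytopathicity was recorded at 2-3 days post-infection.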

[3] = Cytotoxicity against HEL cells assessed as alteration in cell morphology after 3 days by microscopic analysis; format: cell-based; conditions: human
Summary of the method: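 Uninfected HEL cell cultures were exposed to graded compound concentrations. MCC is the lowest concentration producing a microscopically detectable alteration of cell morphology.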

Human alphaherpesvirus 2 = test: Antiviral activity against Herpes simplex virus 2 G infected in HEL cells assessed as […] measured after 2 to 3 days post infection; format: functional, organism-based; conditions: Human alphaherpesvirus 2, strain G
Summary of the method: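 Confluent HEL fibroblast monolayers were infected with 100 CCID50 of virus, and the inoculum was removed after 2 h adsorption. Cells were then cultured with serial compound concentrations. Virus-induced cytopathicity was scored at 2-3 days (HSV) or 6-7 days (HCMV) post-infection.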

[4] = Cytostatic activity against HEL cells after 3 days by Coulter counting method; format: cell-based; conditions: human
Summary of the method: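 HEL cells were seeded at 5 x 10^3 cells/well and left to proliferate for 24 h. Medium with graded compound concentrations was then added, followed by 3 days at 37 °C. Cells were counted with a Coulter counter. CC50, the concentration halving proliferation relative to untreated controls, was read from plots of cell number (% of control) versus concentration.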

| SMILES | EC50 (Human alphaherpesvirus 3 [1]) | EC50 (Human alphaherpesvirus 3 [2]) | EC50 (Human alphaherpesvirus 1) | MCC at 72 h [3] | EC50 (Human alphaherpesvirus 2) | CC50 at 72 h [4] |
| --- | --- | --- | --- | --- | --- | --- |
| Nc1ccn([C@@H]2C[C@H](OCP(=O)(O)O)[C@@H](O)C2)c(=O)n1 | > 327 µM | > 327 µM | > 327 µM | > 327 µM | > 327 µM |  |
| Cc1cn([C@@H]2C[C@H](OCP(=O)(O)O)C[C@H]2O)c(=O)[nH]c1=O | > 247 µM | > 247 µM | > 247 µM | > 247 µM | > 247 µM |  |
| CC(C)OC(=O)[C@H](C)NP(=O)(CO[C@@H]1C[C@@H](O)[C@H](n2cnc3c(=O)[nH]c(N)nc32)C1)N[C@@H](C)C(=O)OC(C)C | > 175 µM | 66.6 µM | > 175 µM | > 175 µM | > 175 µM | > 175 µM |
| O=c1[nH]c(=O)n([C@H]2C[C@H](O)[C@@H](CO)O2)cc1/C=C/Br [BRIVUDINE] | 3.39 µM | 0.021 µM | > 30 µM | > 300 µM | > 30 µM | > 300 µM |
| Cc1cn([C@@H]2C[C@H](OCP(=O)(O)O)[C@@H](O)C2)c(=O)[nH]c1=O | 5.73 µM | 23.1 µM | 9.89 µM | > 247 µM | 92.3 µM | 69.4 µM |
| Nc1nc2c(ncn2COC(CO)CO)c(=O)[nH]1 [GANCICLOVIR] |  |  | 3.91 µM | > 391 µM | 0.019 µM | > 391 µM |
| Nc1ncnc2c1ncn2[C@@H]1C[C@H](OCP(=O)(O)O)C[C@H]1O | > 303 µM | > 303 µM | 161 µM | > 303 µM | 132 µM |  |
| Nc1ncnc2c1ncn2[C@@H]1C[C@H](OCP(=O)(O)O)[C@@H](O)C1 | 79 µM | 258 µM | > 303 µM | > 303 µM | > 303 µM |  |
| Nc1nc2c(ncn2[C@@H]2C[C@H](OCP(=O)(O)O)C[C@H]2O)c(=O)[nH]1 | 8.83 µM | 5.35 µM | 99 µM | > 289 µM | 57.9 µM | > 289 µM |
| Nc1nc2c(ncn2COCCO)c(=O)[nH]1 [ACYCLOVIR] | 14.1 µM | 3.37 µM | > 88 µM | > 444 µM | 0.29 µM | > 444 µM |
| CC(C)OC(=O)[C@H](C)NP(=O)(CO[C@H]1C[C@@H](n2cnc3c(=O)[nH]c(N)nc32)C[C@@H]1O)N[C@@H](C)C(=O)OC(C)C | 29.8 µM | 35 µM | 35 µM | > 175 µM | 85.5 µM | > 175 µM |
| Nc1ccn(C[C@@H](CO)OCP(=O)(O)O)c(=O)n1 [CIDOFOVIR] |  |  |  | > 358 µM | 2.27 µM | > 358 µM |
| Nc1nc2c(ncn2[C@@H]2C[C@H](OCP(=O)(O)O)[C@@H](O)C2)c(=O)[nH]1 | 8.38 µM | 17.1 µM | 14.1 µM | > 289 µM | 33.9 µM | > 289 µM |
| Nc1ccn([C@@H]2C[C@H](OCP(=O)(O)O)C[C@H]2O)c(=O)n1 | > 327 µM | > 327 µM | > 327 µM | > 327 µM | > 327 µM |  |
